Assays:
Type in all cases: functional
BT-549 = assay: Growth inhibition of human BT549 cells at 10 uM after 48 hrs by coulter counter analysis; details: BT-549, 48 h, read-out: GI
Method in brief: (§1)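 Single-dose NCI 60-line panel screen of test compounds. Cells grown in RPMI 1640 with 10% FBS. Compounds dissolved in DMSO, then diluted in phosphate buffer saline (final DMSO below 1%). Wells run in duplicate at 6 × 10⁴ cells/ml. Controls held PBS and DMSO at matching dilutions. Incubation 48 h at 37 °C under humidified 5% CO2. Cells diluted tenfold in saline and counted by Coulter counter. Percent growth inhibition taken from mean-graph of treated-cell growth.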

LOX IMVI = assay: Growth inhibition of human LOXIMVI cells at 10 uM after 48 hrs by coulter counter analysis; details: read-out: GI; method in brief: as §1
SK-MEL-28 = assay: Growth inhibition of human SK-MEL-28 cells at 10 uM after 48 hrs by coulter counter analysis; details: SK-MEL-28, 48 h, read-out: GI; method in brief: as §1
HT-29 = assay: Growth inhibition of human HT-29 cells at 10 uM after 48 hrs by coulter counter analysis; details: HT-29, 48 h, read-out: GI; method in brief: as §1
HCT-15 = assay: Growth inhibition of human HCT15 cells at 10 uM after 48 hrs by coulter counter analysis; details: HCT-15, 48 h, read-out: GI; method in brief: as §1
HOP-92 = assay: Growth inhibition of human HOP92 cells at 10 uM after 48 hrs by coulter counter analysis; details: HOP-92, 48 h, read-out: GI; method in brief: as §1
HL-60(TB) = assay: Growth inhibition of human HL-60(TB) cells at 10 uM after 48 hrs by coulter counter analysis; details: HL-60, 48 h, read-out: GI
Method in brief: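 Cells grown in RPMI 1640 with 10% FBS. Compound was dissolved in DMSO and diluted in PBS (under 1% DMSO final), then added in duplicate wells to culture at 6 × 10⁴ cells/ml. PBS/DMSO vehicle controls were included. Incubated at 37 °C, humidified 5% CO₂, for 48 h. Cells were diluted 10-fold in saline and Coulter-counted. Single-dose NCI-60 screen, read as percent growth inhibition.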

MDA-MB-468 = assay: Growth inhibition of human MDA-MB-468 cells at 10 uM after 48 hrs by coulter counter analysis; details: MDA-MB-468, 48 h, read-out: GI; method in brief: as §1
SF-539 = assay: Growth inhibition of human SF539 cells at 10 uM after 48 hrs by coulter counter analysis; details: SF-539, 48 h, read-out: GI; method in brief: as §1
CAKI-1 = assay: Growth inhibition of human Caki1 cells at 10 uM after 48 hrs by coulter counter analysis; details: CAKI-1, 48 h, read-out: GI; method in brief: as §1
DU-145 = assay: Growth inhibition of human DU145 cells at 10 uM after 48 hrs by coulter counter analysis; details: DU-145, 48 h, read-out: GI; method in brief: as §1
RXF 393 = assay: Growth inhibition of human RXF393 cells at 10 uM after 48 hrs by coulter counter analysis; details: RXF 393, 48 h, read-out: GI; method in brief: as §1
PC-3 = assay: Growth inhibition of human PC3 cells at 10 uM after 48 hrs by coulter counter analysis; details: PC-3, 48 h, read-out: GI; method in brief: as §1
SN12C = assay: Growth inhibition of human SN12C cells at 10 uM after 48 hrs by coulter counter analysis; details: read-out: GI; method in brief: as §1
A498 = assay: Growth inhibition of human A498 cells at 10 uM after 48 hrs by coulter counter analysis; details: A498, 48 h, read-out: GI; method in brief: as §1
NCI-H460 = assay: Growth inhibition of human NCI-H460 cells at 10 uM after 48 hrs by coulter counter analysis; details: NCI-H460, 48 h, read-out: GI; method in brief: as §1
RPMI-8226 = assay: Growth inhibition of human RPMI8226 cells at 10 uM after 48 hrs by coulter counter analysis; details: RPMI-8226, 48 h, read-out: GI; method in brief: as §1
HCC 2998 = assay: Growth inhibition of human HCC2998 cells at 10 uM after 48 hrs by coulter counter analysis; details: HCC 2998, 48 h, read-out: GI; method in brief: as §1
[1] = Growth inhibition of human Hs 578T cells at 10 uM after 48 hrs by coulter counter analysis; details: read-out: GI; method in brief: as §1
SW-620 = assay: Growth inhibition of human SW620 cells at 10 uM after 48 hrs by coulter counter analysis; details: SW-620, 48 h, read-out: GI
Method in brief: (§2)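 Single-dose screen in the NCI 60 cell line panel. Cells grown in RPMI 1640 with 10% FBS. Compounds dissolved in DMSO and diluted in phosphate buffered saline, final DMSO under 1%. Duplicate wells seeded from culture at 6 × 10⁴ cells/ml. Incubated 48 h at 37 °C, humidified, 5% CO2. Cells diluted tenfold in saline and Coulter-counted. Percent growth inhibition computed against PBS/DMSO controls.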

OVCAR-3 = assay: Growth inhibition of human OVCAR3 cells at 10 uM after 48 hrs by coulter counter analysis; details: OVCAR-3, 48 h, read-out: GI; method in brief: as §1
Malme-3M = assay: Growth inhibition of human MALME-3M cells at 10 uM after 48 hrs by coulter counter analysis; details: read-out: GI; method in brief: as §1
COLO 205 = assay: Growth inhibition of human COLO205 cells at 10 uM after 48 hrs by coulter counter analysis; details: COLO 205, 48 h, read-out: GI; method in brief: as §1
[2] = Growth inhibition of human NCI-ADR-RES cells at 10 uM after 48 hrs by coulter counter analysis; details: read-out: GI; method in brief: as §1
SNB-19 = assay: Growth inhibition of human SNB19 cells at 10 uM after 48 hrs by coulter counter analysis; details: SNB-19, 48 h, read-out: GI; method in brief: as §1
CCRF-CEM = assay: Growth inhibition of human CCRF-CEM cells at 10 uM after 48 hrs by coulter counter analysis; details: read-out: GI; method in brief: as §1
U-251 = assay: Growth inhibition of human U251 cells at 10 uM after 48 hrs by coulter counter analysis; details: U-251, 48 h, read-out: GI; method in brief: as §2
A549 = assay: Growth inhibition of human A549/ATCC cells at 10 uM after 48 hrs by coulter counter analysis; details: A549, 48 h, read-out: GI; method in brief: as §1
UO-31 = assay: Growth inhibition of human UO31 cells at 10 uM after 48 hrs by coulter counter analysis; details: UO-31, 48 h, read-out: GI; method in brief: as §2
K562 = assay: Growth inhibition of human K562 cells at 10 uM after 48 hrs by coulter counter analysis; details: K562, 48 h, read-out: GI; method in brief: as §1
786-0 = assay: Growth inhibition of human 786-0 cells at 10 uM after 48 hrs by coulter counter analysis; details: 786-0, 48 h, read-out: GI; method in brief: as §1
SF-268 = assay: Growth inhibition of human SF268 cells at 10 uM after 48 hrs by coulter counter analysis; details: SF-268, 48 h, read-out: GI; method in brief: as §1
IGROV-1 = assay: Growth inhibition of human IGROV1 cells at 10 uM after 48 hrs by coulter counter analysis; details: IGROV-1, 48 h, read-out: GI; method in brief: as §1

SMILES	inhibition of growth at 10 µM (BT-549) [%]	inhibition of growth at 10 µM (LOX IMVI) [%]	inhibition of growth at 10 µM (SK-MEL-28) [%]	inhibition of growth at 10 µM (HT-29) [%]	inhibition of growth at 10 µM (HCT-15) [%]	inhibition of growth at 10 µM (HOP-92) [%]	inhibition of growth at 10 µM (HL-60(TB)) [%]	inhibition of growth at 10 µM (MDA-MB-468) [%]	inhibition of growth at 10 µM (SF-539) [%]	inhibition of growth at 10 µM (CAKI-1) [%]	inhibition of growth at 10 µM (DU-145) [%]	inhibition of growth at 10 µM (RXF 393) [%]	inhibition of growth at 10 µM (PC-3) [%]	inhibition of growth at 10 µM (SN12C) [%]	inhibition of growth at 10 µM (A498) [%]	inhibition of growth at 10 µM (NCI-H460) [%]	inhibition of growth at 10 µM (RPMI-8226) [%]	inhibition of growth at 10 µM (HCC 2998) [%]	inhibition of growth at 10 µM [1] [%]	inhibition of growth at 10 µM (SW-620) [%]	other results
CCOC(=O)c1sc(NC(=O)CCN2CCOCC2)nc1C	< 10	< 10	< 10	< 10	< 10	21.9	< 10	< 10	< 10	< 10	< 10	< 10	< 10	< 10	< 10	< 10	< 10	< 10	< 10	< 10	inhibition of growth at 10 µM (OVCAR-3): < 10%; inhibition of growth at 10 µM (Malme-3M): < 10%; inhibition of growth at 10 µM (COLO 205): < 10%; inhibition of growth at 10 µM [2]: < 10%; inhibition of growth at 10 µM (SNB-19): < 10%; inhibition of growth at 10 µM (CCRF-CEM): < 10%; inhibition of growth at 10 µM (U-251): < 10%; inhibition of growth at 10 µM (A549): < 10%; inhibition of growth at 10 µM (UO-31): 10.6%; inhibition of growth at 10 µM (K562): < 10%; inhibition of growth at 10 µM (786-0): < 10%; inhibition of growth at 10 µM (SF-268): < 10%; inhibition of growth at 10 µM (IGROV-1): < 10%
Cc1csc(NC(=O)C(C)N2CCN(c3ccccc3)CC2)n1 (centres undefined)	< 10	< 10	< 10	< 10	< 10	< 10	< 10	< 10	< 10	< 10	< 10	< 10	< 10	< 10	< 10	< 10	< 10	< 10	< 10	< 10	inhibition of growth at 10 µM (OVCAR-3): < 10%; inhibition of growth at 10 µM (Malme-3M): < 10%; inhibition of growth at 10 µM (COLO 205): < 10%; inhibition of growth at 10 µM [2]: < 10%; inhibition of growth at 10 µM (SNB-19): < 10%; inhibition of growth at 10 µM (CCRF-CEM): < 10%; inhibition of growth at 10 µM (U-251): < 10%; inhibition of growth at 10 µM (A549): < 10%; inhibition of growth at 10 µM (UO-31): 17.9%; inhibition of growth at 10 µM (K562): < 10%; inhibition of growth at 10 µM (786-0): < 10%; inhibition of growth at 10 µM (SF-268): < 10%; inhibition of growth at 10 µM (IGROV-1): < 10%
Cc1cnc(NC(=O)CN2CCN(c3ccccc3)CC2)s1	< 10	< 10	< 10	< 10	< 10	< 10	< 10	< 10	< 10	< 10	< 10	< 10	< 10	< 10	< 10	< 10	< 10	< 10	< 10	< 10	inhibition of growth at 10 µM (OVCAR-3): < 10%; inhibition of growth at 10 µM (Malme-3M): < 10%; inhibition of growth at 10 µM (COLO 205): < 10%; inhibition of growth at 10 µM [2]: < 10%; inhibition of growth at 10 µM (SNB-19): < 10%; inhibition of growth at 10 µM (CCRF-CEM): 69.3%; inhibition of growth at 10 µM (U-251): < 10%; inhibition of growth at 10 µM (A549): < 10%; inhibition of growth at 10 µM (UO-31): 13.1%; inhibition of growth at 10 µM (K562): < 10%; inhibition of growth at 10 µM (786-0): < 10%; inhibition of growth at 10 µM (SF-268): < 10%; inhibition of growth at 10 µM (IGROV-1): < 10%

Reference: ChEMBL document CHEMBL2040727, “Substituted thiazoles VI. Synthesis and antitumor activity of new 2-acetamido- and 2 or 3-propanamido-thiazole analogs” (2012)
